Assay results taken from ChEMBL document CHEMBL4196166 (J Med Chem, 2018).
The source made the active and inactive calls. The calls are words filed in the database; no cut-off is given here.

Experiments:
[1] = test system: Homo sapiens; experiment: Antimetastatic activity against human PSC xenografted in BALB/c nu/nu mouse co-implanted with human AsPC1 cells assessed as reduction in metastasis lesions in liver at 10 mg/kg/day, ip measured after 28 days post first dose by microscopic analysis; assay type: functional, organism-based
Procedure, shortened: (§1)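 Female athymic BALB/c nu/nu mice, 6–8 weeks old. 1×10^6 AsPC-1 and 1×10^6 human pancreatic stellate cells in 50 µL PBS injected into the pancreatic tail. Treatment randomized on day 7 (n = 4/group) for 4 weeks: 10 mg/kg/day ip in 50 mM sodium acetate pH 5.5/10% DMSO/1% Kolliphor HS-15, or gemcitabine 75 mg/kg by oral gavage twice weekly, or vehicle. At kill, liver scored for visible macrometastases, fixed in formalin, and 4 µm sections stained with H&E. Chi-square test.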

[2] = target: T1, Trypsin (Homo sapiens, UniProt P07477+P07478+P35030); experiment: Inhibition of trypsin (unknown origin) at 10 nM to 33.3 uM after 30 mins by gel-based ABPP assay; assay type: protein assay
[3] = test system: Homo sapiens; experiment: Antitumor activity against human PSC xenografted in BALB/c nu/nu mouse co-implanted with human AsPC1 cells assessed as reduction in tumor volume at 10 mg/kg/day, ip measured after 28 days post first dose; assay type: functional, organism-based
Procedure, shortened: (§2)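 Orthotopic AsPC-1 plus human stellate cell co-implant (1×10^6 each) in the pancreatic tail of female nude BALB/c nu/nu mice. From day 7, dosed for 4 weeks (n = 4/group) with 10 mg/kg/day ip in acetate pH 5.5/DMSO/Kolliphor vehicle, or gemcitabine 75 mg/kg gavage twice weekly. Tumors resected at 4 weeks after first injection and measured with calipers by two observers. Volume = 1/2(length×breadth×width). Mean ± SEM.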

[4] = target: Plasma kallikrein (Homo sapiens, UniProt P03952); experiment: Inhibition of plasma kallikrein (unknown origin) at 10 nM to 33.3 uM after 30 mins by gel-based ABPP assay
Plasma kallikrein, sequence (P03952 20-390 limits assumed): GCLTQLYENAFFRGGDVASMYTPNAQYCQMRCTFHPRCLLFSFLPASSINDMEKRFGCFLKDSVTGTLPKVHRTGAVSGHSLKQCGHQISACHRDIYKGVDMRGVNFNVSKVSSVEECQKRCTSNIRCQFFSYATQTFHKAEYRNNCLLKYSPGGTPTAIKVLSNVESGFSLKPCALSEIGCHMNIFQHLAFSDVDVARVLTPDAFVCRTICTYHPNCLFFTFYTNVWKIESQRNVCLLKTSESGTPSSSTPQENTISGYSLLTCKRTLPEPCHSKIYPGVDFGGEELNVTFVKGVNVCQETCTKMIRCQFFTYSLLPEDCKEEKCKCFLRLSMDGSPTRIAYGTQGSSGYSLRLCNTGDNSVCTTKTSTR
Plasma kallikrein, sequence (P03952 391-638 limits assumed): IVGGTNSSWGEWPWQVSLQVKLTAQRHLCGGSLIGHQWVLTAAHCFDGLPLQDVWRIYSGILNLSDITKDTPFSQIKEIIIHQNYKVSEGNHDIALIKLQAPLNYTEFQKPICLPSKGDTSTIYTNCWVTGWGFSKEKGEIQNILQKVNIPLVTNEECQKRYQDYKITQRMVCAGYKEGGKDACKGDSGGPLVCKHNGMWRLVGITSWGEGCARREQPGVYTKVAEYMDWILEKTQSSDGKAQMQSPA

[5] = test system: Homo sapiens; experiment: Antitumor activity against human AsPC1 cells xenografted in BALB/c nu/nu mouse co-implanted with human PSC assessed as reduction in tumor volume at 10 mg/kg/day, ip measured after 28 days post first dose; assay type: functional, organism-based; procedure, shortened: as §2
[6] = target: T2, Epithelial sodium channel subunit alpha (Homo sapiens, UniProt P37088); experiment: Inhibition of S-3969-stimulated recombinant human ENaC alpha subunit expressed in HEK293 cells at 10 uM preincubated for 5 mins followed by S-3969 stimulation by FLIPR assay; assay type: cell-based; settings: hek293, 10 µM
T2 sequence (P37088 whole entry): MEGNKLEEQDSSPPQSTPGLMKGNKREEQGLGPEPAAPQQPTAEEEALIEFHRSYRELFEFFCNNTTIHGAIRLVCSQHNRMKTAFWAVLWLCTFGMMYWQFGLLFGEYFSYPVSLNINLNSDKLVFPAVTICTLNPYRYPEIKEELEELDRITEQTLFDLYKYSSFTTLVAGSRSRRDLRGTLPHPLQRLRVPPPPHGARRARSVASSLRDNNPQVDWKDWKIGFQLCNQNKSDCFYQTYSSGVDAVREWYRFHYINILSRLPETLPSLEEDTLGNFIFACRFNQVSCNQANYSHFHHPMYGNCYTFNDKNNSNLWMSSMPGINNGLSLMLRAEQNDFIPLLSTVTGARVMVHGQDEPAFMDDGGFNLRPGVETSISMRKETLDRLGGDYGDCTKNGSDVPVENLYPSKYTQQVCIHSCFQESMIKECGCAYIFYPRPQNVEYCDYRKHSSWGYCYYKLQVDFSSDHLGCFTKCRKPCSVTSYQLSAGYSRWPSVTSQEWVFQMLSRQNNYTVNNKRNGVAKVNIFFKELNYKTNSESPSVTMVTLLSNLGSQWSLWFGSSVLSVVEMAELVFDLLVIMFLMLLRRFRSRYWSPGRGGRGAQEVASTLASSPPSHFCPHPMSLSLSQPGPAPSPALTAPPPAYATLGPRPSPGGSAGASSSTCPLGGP
Procedure, shortened: (§3)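 HEK-293 cells transfected with human ENaC α, β and γ cDNA together, plated at 20 000 cells/well, incubated overnight at 37 °C. Loaded with membrane-potential red dye for 30 min at 37 °C. Compound preincubated 5 min in HEPES-buffered salt solution (pH 7.4, 0.3% DMSO), then stimulated with 1 µM S-3969, read on FLIPR. Signal normalized to agonist alone (100%) and agonist plus 30 µM benzamil (0%). n = 4 wells.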

[7] = test system: ASPC1; experiment: Antimetastatic activity against human AsPC1 cells xenografted in BALB/c nu/nu mouse co-implanted with human PSC assessed as reduction in metastasis lesions in liver at 10 mg/kg/day, ip measured after 28 days post first dose by microscopic analysis; assay type: functional, organism-based; procedure, shortened: as §1
[8] = test system: HT-1080; experiment: Antimetastatic activity against luciferase-tagged human HT1080 cells xenografted in NOD.Cg-Prkdc-IL2rg<tm1Wjl>SzJAusb mouse assessed as inhibition of late-stage lung metastasis at 7.5 mg/kg/day, ip administered […] measured day 21; assay type: functional; settings: HT-1080, ip
Procedure, shortened: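 2.5 × 10^5 luciferase-tagged HT-1080 cells in PBS given by lateral tail vein on day 0. Daily ip dosing at 7.5 mg/kg from day -1 to day 20 (vehicle 50 mM acetate pH 5.5, 7.5% DMSO, 0.75% Tween80). Lungs harvested at day 21, homogenized, and tumour burden measured by luciferase assay. n = 4–6; one-way ANOVA with Dunnett's test.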

[9] = target: T3, Epithelial sodium channel subunit gamma (Homo sapiens, UniProt P51170); experiment: Inhibition of S-3969-stimulated recombinant human ENaC gamma subunit expressed in HEK293 cells at 10 uM preincubated for 5 mins followed by S-3969 stimulation by FLIPR assay; assay type: cell-based; settings: hek293, 10 µM; procedure, shortened: as §3
T3 sequence (P51170 whole entry): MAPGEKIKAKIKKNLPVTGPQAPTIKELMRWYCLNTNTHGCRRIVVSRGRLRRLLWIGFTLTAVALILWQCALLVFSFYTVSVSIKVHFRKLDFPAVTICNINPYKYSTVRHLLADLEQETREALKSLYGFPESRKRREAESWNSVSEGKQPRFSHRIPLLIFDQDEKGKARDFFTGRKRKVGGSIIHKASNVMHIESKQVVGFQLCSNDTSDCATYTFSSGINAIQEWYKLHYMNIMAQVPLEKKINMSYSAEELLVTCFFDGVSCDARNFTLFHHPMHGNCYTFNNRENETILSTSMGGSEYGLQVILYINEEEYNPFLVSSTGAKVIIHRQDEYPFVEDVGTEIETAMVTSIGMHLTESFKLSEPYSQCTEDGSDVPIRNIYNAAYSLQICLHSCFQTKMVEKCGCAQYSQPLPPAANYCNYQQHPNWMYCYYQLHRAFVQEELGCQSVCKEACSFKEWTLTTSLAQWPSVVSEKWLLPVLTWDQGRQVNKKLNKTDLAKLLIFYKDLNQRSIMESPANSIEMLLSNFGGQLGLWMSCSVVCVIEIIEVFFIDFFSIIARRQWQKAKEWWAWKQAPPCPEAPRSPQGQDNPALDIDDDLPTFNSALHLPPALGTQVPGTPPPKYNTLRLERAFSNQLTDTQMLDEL

[10] = target: T1, Trypsin; experiment: Inhibition of trypsin (unknown origin) using chromogenic H-D-Ile-L-Pro-L-Arg-p-nitoraniline as substrate by […]; assay type: protein assay

`N=C(N)NC(=O)c1nc(-c2cc3ccccc3o2)c(N2CCCCCC2)nc1N` was tested, and the Activity [1] was “Active”, the inhibition [2] was “Active” and the Activity [3] was “Active”. The inhibition [4] was “Active”, the Activity [5] was “Active” and the “inhibition (INH)” value [6] was “Not Active”. The Activity [7] was “Active”, the inhibition in vivo at 7.5 mg/kg/day [8] was 21% and the “inhibition (INH)” value [9] was “Not Active”. The IC50 [10] was greater than 10 µM.
With `COc1ncc(-c2nc(C(=O)NC(=N)N)c(N)nc2N2CCCCCC2)cn1` the Activity [1] was “Active”, the inhibition [2] was “Active” and the Activity [3] was “Active”. For the same compound, the inhibition [4] was “Active”, the Activity [5] was “Active” and the Activity [7] was “Active”. The inhibition in vivo at 7.5 mg/kg/day [8] was 33%.
In the case of `N=C(N)NC(=O)c1nc(Cl)c(N2CCCCCC2)nc1N` [N,N-HEXAMETHYLENEAMILORIDE], the “inhibition (INH)” value [6] was “Not Active”, the “inhibition (INH)” value [9] was “Not Active” and the IC50 [10] was greater than 10 µM.
